In test [1] the target is T1, Pituitary adenylate cyclase-activating polypeptide type I receptor (Homo sapiens, UniProt P41586). Description: Displacement of [125I]Ac-PACAP27 from human recombinant PAC1 receptor expressed in CHO cells by gamma- counter. It is filed as cell-based. For orientation: Displacement assays read how much labelled ligand stays bound in the presence of the test substance.
Target sequence in this assay (P41586 whole entry): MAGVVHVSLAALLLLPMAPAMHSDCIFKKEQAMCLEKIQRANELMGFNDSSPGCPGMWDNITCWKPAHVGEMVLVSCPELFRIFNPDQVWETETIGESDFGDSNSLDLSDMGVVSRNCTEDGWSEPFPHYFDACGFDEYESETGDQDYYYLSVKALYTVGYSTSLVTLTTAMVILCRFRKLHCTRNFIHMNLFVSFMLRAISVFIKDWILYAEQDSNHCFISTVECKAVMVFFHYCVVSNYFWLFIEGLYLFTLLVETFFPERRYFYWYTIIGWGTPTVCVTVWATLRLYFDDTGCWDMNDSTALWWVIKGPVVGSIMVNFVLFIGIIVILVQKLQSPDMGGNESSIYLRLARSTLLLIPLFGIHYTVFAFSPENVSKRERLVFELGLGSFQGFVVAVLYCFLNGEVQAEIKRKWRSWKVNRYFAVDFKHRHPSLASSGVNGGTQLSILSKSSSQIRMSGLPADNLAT

For test [2], the target named is T1, Pituitary adenylate cyclase-activating polypeptide type I receptor. Briefly: Agonist activity at human recombinant PAC1 receptor expressed in CHO cells assessed as PACAP38-induced calcium mobilization by FLIPR assay relative to PACAP38. It is filed as functional, cell-based. The gist of the method:
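CHO cells stably expressing recombinant human PAC1, plated 24 h before assay, loaded with fluo-4 AM for 60 min at 37 °C in the dark, then rinsed into HBSS for 15 min at 37 °C. Peptide was added 18 s into a 150 s read (ex 480/em 525 nm), at final concentrations of 1 × 10-12 to 1 × 10^-5 M. Response was normalised to 1 × 10^-5 M PACAP38 on each plate. EC50 and efficacy came from nonlinear regression; 4-10 independent assays in duplicate.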
Target sequence in this assay (P41586 21-468 limits assumed): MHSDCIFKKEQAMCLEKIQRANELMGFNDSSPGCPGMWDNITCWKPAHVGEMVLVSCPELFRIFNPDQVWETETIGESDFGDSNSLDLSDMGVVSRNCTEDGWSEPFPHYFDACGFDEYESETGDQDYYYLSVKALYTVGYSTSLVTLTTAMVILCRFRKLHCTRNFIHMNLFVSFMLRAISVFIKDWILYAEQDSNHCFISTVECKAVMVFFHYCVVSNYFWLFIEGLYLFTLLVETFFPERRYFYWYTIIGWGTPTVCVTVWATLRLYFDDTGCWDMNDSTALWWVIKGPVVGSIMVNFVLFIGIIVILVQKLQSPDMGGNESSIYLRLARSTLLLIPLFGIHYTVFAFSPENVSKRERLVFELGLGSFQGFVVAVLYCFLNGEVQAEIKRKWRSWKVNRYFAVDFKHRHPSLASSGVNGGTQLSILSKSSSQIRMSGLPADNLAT

The target is the same in test [3]. Briefly: Agonist activity at human recombinant PAC1 receptor expressed in CHO cells assessed as PACAP38-induced calcium mobilization by FLIPR assay. It is filed as functional, cell-based. The gist of the method: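 CHO cells stably expressing recombinant human PAC1, plated 24 h before assay, loaded with fluo-4 AM for 60 min at 37 °C in the dark, then rinsed into HBSS for 15 min at 37 °C. EC50 and efficacy came from nonlinear regression; 4-10 independent assays in duplicate.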
Target sequence in this assay (P41586 whole entry): as the sequence (P41586 whole entry) above

Where a SMILES comes first, the peptide text is derived from it.

A word on the IC50: it is the concentration that inhibits the measured activity by half. One may read the Emax as the maximal effect, on the per cent scale that the assay sets. Usually EC50 stands for the concentration at which the effect is half-maximal. With `CC[C@H](C)[C@H](NC(=O)CNC(=O)[C@H](CC(=O)O)NC(=O)[C@H](CO)NC(=O)[C@@H](N)Cc1cnc[nH]1)C(=O)N[C@@H](Cc1ccc(O)cc1)C(=O)N[C@H](C(=O)N[C@@H](CC(=O)O)C(=O)N[C@@H](CO)C(=O)N[C@@H](Cc1ccc(O)cc1)C(=O)N[C@@H](CO)C(=O)N[C@@H](CCCNC(=N)N)C(=O)N[C@@H](Cc1ccc(O)cc1)C(=O)N[C@@H](CCCNC(=N)N)C(=O)N[C@@H](CCCCN)C(=O)N[C@@H](CCC(N)=O)C(=O)N[C@@H](CCSC)C(=O)N[C@@H](C)C(=O)N[C@H](C(=O)N[C@@H](CCCCN)C(=O)N[C@@H](CCCCN)C(=O)N[C@@H](Cc1ccc(O)cc1)C(=O)N[C@@H](CC(C)C)C(=O)N[C@@H](C)C(=O)N[C@@H](C)C(=O)N[C@H](C(=O)N[C@@H](CC(C)C)C(N)=O)C(C)C)C(C)C)[C@@H](C)O`, the IC50 in test [1] was 7.9 nM. Further, in test [2], the Emax amounted to 108%. Also, in test [3], the EC50 was determined as 7.7 nM.
Take `CC[C@H](C)[C@H](NC(=O)CNC(=O)[C@H](CC(=O)O)NC(=O)[C@H](CO)NC(=O)[C@@H](N)Cc1cnc[nH]1)C(=O)N[C@@H](C)C(=O)N[C@H](C(=O)N[C@@H](CC(=O)O)C(=O)N[C@@H](CO)C(=O)N[C@@H](Cc1ccc(O)cc1)C(=O)N[C@@H](CO)C(=O)N[C@@H](CCCNC(=N)N)C(=O)N[C@@H](Cc1ccc(O)cc1)C(=O)N[C@@H](CCCNC(=N)N)C(=O)N[C@@H](CCCCN)C(=O)N[C@@H](CCC(N)=O)C(=O)N[C@@H](CCSC)C(=O)N[C@@H](C)C(=O)N[C@H](C(=O)N[C@@H](CCCCN)C(=O)N[C@@H](CCCCN)C(=O)N[C@@H](Cc1ccc(O)cc1)C(=O)N[C@@H](CC(C)C)C(=O)N[C@@H](C)C(=O)N[C@@H](C)C(=O)N[C@H](C(=O)N[C@@H](CC(C)C)C(=O)NCC(=O)N[C@@H](CCCCN)C(=O)N[C@@H](CCCNC(=N)N)C(=O)N[C@@H](Cc1ccc(O)cc1)C(=O)N[C@@H](CCCCN)C(=O)N[C@@H](CCC(N)=O)C(=O)N[C@@H](CCCNC(=N)N)C(=O)N[C@H](C(=O)N[C@@H](CCCCN)C(=O)N[C@@H](CC(N)=O)C(=O)N[C@@H](CCCCN)C(N)=O)C(C)C)C(C)C)C(C)C)[C@@H](C)O` (H-HSDGIATDSYSRYRKQMAVKKYLAAVLGKRYKQRVKNK-NH2): the IC50 in test [1] was determined as 208 nM. The Emax in test [2] stood at 50.4%. Moreover, the EC50 in test [3] is 17.3 nM.
Turning to `CC[C@H](C)[C@H](NC(=O)CNC(=O)[C@H](CC(=O)O)NC(=O)[C@H](CO)NC(=O)[C@@H](N)Cc1cnc[nH]1)C(=O)N[C@@H](Cc1ccccc1)C(=O)N[C@@H](C)C(=O)N[C@@H](CC(=O)O)C(=O)N[C@@H](CO)C(=O)N[C@@H](Cc1ccc(O)cc1)C(=O)N[C@@H](CO)C(=O)N[C@@H](CCCNC(=N)N)C(=O)N[C@@H](Cc1ccc(O)cc1)C(=O)N[C@@H](CCCNC(=N)N)C(=O)N[C@@H](CCCCN)C(=O)N[C@@H](CCC(N)=O)C(=O)N[C@@H](CCSC)C(=O)N[C@@H](C)C(=O)N[C@H](C(=O)N[C@@H](CCCCN)C(=O)N[C@@H](CCCCN)C(=O)N[C@@H](Cc1ccc(O)cc1)C(=O)N[C@@H](CC(C)C)C(=O)N[C@@H](C)C(=O)N[C@@H](C)C(=O)N[C@H](C(=O)N[C@@H](CC(C)C)C(=O)NCC(=O)N[C@@H](CCCCN)C(=O)N[C@@H](CCCNC(=N)N)C(=O)N[C@@H](Cc1ccc(O)cc1)C(=O)N[C@@H](CCCCN)C(=O)N[C@@H](CCC(N)=O)C(=O)N[C@@H](CCCNC(=N)N)C(=O)N[C@H](C(=O)N[C@@H](CCCCN)C(=O)N[C@@H](CC(N)=O)C(=O)N[C@@H](CCCCN)C(N)=O)C(C)C)C(C)C)C(C)C` (H-HSDGIFADSYSRYRKQMAVKKYLAAVLGKRYKQRVKNK-NH2), the 50% inhibitory concentration (IC50) in test [1] was 4 nM. Moreover, in test [2], the Emax was 101%. Also, in test [3], the EC50 was 0.8 nM.
`CC[C@H](C)[C@H](NC(=O)CNC(=O)[C@H](CC(=O)O)NC(=O)[C@@H]1CCCN1C(=O)[C@@H](N)Cc1cnc[nH]1)C(=O)N[C@@H](Cc1ccccc1)C(=O)N[C@H](C(=O)N[C@@H](CC(=O)O)C(=O)N[C@@H](CO)C(=O)N[C@@H](Cc1ccc(O)cc1)C(=O)N[C@@H](CO)C(=O)N[C@@H](CCCNC(=N)N)C(=O)N[C@@H](Cc1ccc(O)cc1)C(=O)N[C@@H](CCCNC(=N)N)C(=O)N[C@@H](CCCCN)C(=O)N[C@@H](CCC(N)=O)C(=O)N[C@@H](CCSC)C(=O)N[C@@H](C)C(=O)N[C@H](C(=O)N[C@@H](CCCCN)C(=O)N[C@@H](CCCCN)C(=O)N[C@@H](Cc1ccc(O)cc1)C(=O)N[C@@H](CC(C)C)C(=O)N[C@@H](C)C(=O)N[C@@H](C)C(=O)N[C@H](C(=O)N[C@@H](CC(C)C)C(=O)NCC(=O)N[C@@H](CCCCN)C(=O)N[C@@H](CCCNC(=N)N)C(=O)N[C@@H](Cc1ccc(O)cc1)C(=O)N[C@@H](CCCCN)C(=O)N[C@@H](CCC(N)=O)C(=O)N[C@@H](CCCNC(=N)N)C(=O)N[C@H](C(=O)N[C@@H](CCCCN)C(=O)N[C@@H](CC(N)=O)C(=O)N[C@@H](CCCCN)C(N)=O)C(C)C)C(C)C)C(C)C)[C@@H](C)O`: the IC50 in test [1] is 8.5 nM. In test [2], the Emax is 89.3%. The EC50 in test [3] came to 4.1 nM.
Taken in the same sequence, the figures for `CC[C@H](C)[C@H](NC(=O)CNC(=O)[C@H](CC(=O)O)NC(=O)[C@@H]1C[C@@H](O)CN1C(=O)[C@@H](N)Cc1cnc[nH]1)C(=O)N[C@@H](Cc1ccccc1)C(=O)N[C@H](C(=O)N[C@@H](CC(=O)O)C(=O)N[C@@H](CO)C(=O)N[C@@H](Cc1ccc(O)cc1)C(=O)N[C@@H](CO)C(=O)N[C@@H](CCCNC(=N)N)C(=O)N[C@@H](Cc1ccc(O)cc1)C(=O)N[C@@H](CCCNC(=N)N)C(=O)N[C@@H](CCCCN)C(=O)N[C@@H](CCC(N)=O)C(=O)N[C@@H](CCSC)C(=O)N[C@@H](C)C(=O)N[C@H](C(=O)N[C@@H](CCCCN)C(=O)N[C@@H](CCCCN)C(=O)N[C@@H](Cc1ccc(O)cc1)C(=O)N[C@@H](CC(C)C)C(=O)N[C@@H](C)C(=O)N[C@@H](C)C(=O)N[C@H](C(=O)N[C@@H](CC(C)C)C(N)=O)C(C)C)C(C)C)[C@@H](C)O` were 8.5 nM, 89.2% and 2.3 nM.
Taken in the same sequence, the figures for `CC[C@H](C)[C@H](NC(=O)CNC(=O)[C@H](CC(=O)O)N(C)C(=O)[C@H](CO)NC(=O)[C@@H](N)Cc1cnc[nH]1)C(=O)N[C@@H](Cc1ccccc1)C(=O)N[C@H](C(=O)N[C@@H](CC(=O)O)C(=O)N[C@@H](CO)C(=O)N[C@@H](Cc1ccc(O)cc1)C(=O)N[C@@H](CO)C(=O)N[C@@H](CCCNC(=N)N)C(=O)N[C@@H](Cc1ccc(O)cc1)C(=O)N[C@@H](CCCNC(=N)N)C(=O)N[C@@H](CCCCN)C(=O)N[C@@H](CCC(N)=O)C(=O)N[C@@H](CCSC)C(=O)N[C@@H](C)C(=O)N[C@H](C(=O)N[C@@H](CCCCN)C(=O)N[C@@H](CCCCN)C(=O)N[C@@H](Cc1ccc(O)cc1)C(=O)N[C@@H](CC(C)C)C(=O)N[C@@H](C)C(=O)N[C@@H](C)C(=O)N[C@H](C(=O)N[C@@H](CC(C)C)C(N)=O)C(C)C)C(C)C)[C@@H](C)O` were 25.2 nM, 89.2% and 418 nM.

For the origin of these results see ChEMBL document CHEMBL1138520, “Molecular and conformational determinants of pituitary adenylate cyclase-activating polypeptide (PACAP) for activation of the PAC1 receptor” (J Med Chem, 2009).
